# Compound activity as filed in PubChem BioAssay.
# MEKK3 PB1 HTS – MEKK3-MEK5 PB1 interaction, increase or decrease; AID 1529; 1.4% of 290,000 active; binding response (% of control), % at 10 µM; bead-based flow cytometry, Alexa488-MEK5 binding to MEKK3; actives lie on both sides; 0 = blocked by unlabeled MEK5, 100 = vehicle;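 active = binding response more than 3 SD above or below the average of its plate-row segment, actives on both sides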;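 also: Alexa488 bead fluorescence after subtracting the streptavidin-only scavenger bead signal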
# Target sequence (Q99759 whole entry, looked up): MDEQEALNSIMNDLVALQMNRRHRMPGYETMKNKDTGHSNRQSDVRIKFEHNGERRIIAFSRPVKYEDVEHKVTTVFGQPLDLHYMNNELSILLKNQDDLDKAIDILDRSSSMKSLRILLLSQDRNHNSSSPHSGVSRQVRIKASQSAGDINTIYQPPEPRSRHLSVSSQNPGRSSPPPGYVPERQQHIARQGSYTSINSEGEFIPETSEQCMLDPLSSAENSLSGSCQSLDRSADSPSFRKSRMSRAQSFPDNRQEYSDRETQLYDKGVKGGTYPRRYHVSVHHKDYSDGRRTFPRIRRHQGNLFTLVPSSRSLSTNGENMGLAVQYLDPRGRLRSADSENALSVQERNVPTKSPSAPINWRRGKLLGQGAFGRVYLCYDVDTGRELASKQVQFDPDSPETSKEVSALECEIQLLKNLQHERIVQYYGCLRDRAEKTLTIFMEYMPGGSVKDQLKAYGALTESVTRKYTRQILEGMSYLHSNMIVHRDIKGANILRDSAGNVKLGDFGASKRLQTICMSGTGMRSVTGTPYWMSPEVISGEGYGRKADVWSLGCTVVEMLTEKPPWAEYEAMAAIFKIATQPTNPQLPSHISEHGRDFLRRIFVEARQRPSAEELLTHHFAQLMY
# UBC13 polyUb – inhibitors of human UBC13 polyubiquitin chain formation. AID 485273. TR-FRET. inhibition, % at 20 µM. P61088. 0.47% of 330,000 active; in the data active = inhibition above about 45%, passing the limit was not always enough
# MEKK2 mut-MEK5 – signal of MEK5 binding to mutant human MEKK2 PB1 domain; bead flow cytometry, Alexa488-MEK5 binding to MEKK2 mutant; percent response, % at 10 µM; 0.35% of 290,000 active; AID 1530; in the data active = percent response above about 24%, passing the limit was not always enough
# PREPL inhibitor – inhibits the human prolyl oligopeptidase-like enzyme; Q4J6C6; inhibition, % at 5.96 µM; recombinant PREPL, fluorescence polarization activity-based probe; 0.68% of 320,000 active; in the data active = inhibition above about 43%;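 also: 0% = enzyme with DMSO and 100% = wells lacking enzyme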
# Apaf1 inhib – human Apaf-1 inhibition | inhibition, % at 20 µM | AID 489030 | O14727 | 0.71% of 330,000 active | reconstituted apoptosome caspase-3 activity, DEVD-Rh110 fluorescence; active = inhibition of at least 40% at 20 µM;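 also: plate controls were DMSO wells for no effect and DEVD-CHO caspase inhibitor wells for full effect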
#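 Material: reconstituted apoptosome with Apaf-1, cytochrome c, caspase-9, procaspase-3, dATP; medium: pH 7.5 Hepes buffer with CHAPS, BSA, DTT; also added: cytochrome c and DEVD-Rh110 substrate; timing: 30 min plus 50 min, RT; signal: Rh110 fluorescence intensity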
# MEKK2wt PB1 HTS – raises or lowers MEK5 binding to wildtype human MEKK2 PB1 domain | bead flow cytometry, Alexa488-MEK5 binding to MEKK2 WT; actives lie on both sides | Q9Y2U5 | 1.1% of 290,000 active | binding response (% of control), % at 10 µM; in the data active = binding response below about 67% or above about 130%
# MEKK2wt confirm – raises or lowers MEK5 binding to wildtype human MEKK2, retest; shares compounds with MEKK3 PB1 HTS; bead flow cytometry, Alexa488-MEK5 binding to MEKK2 WT; actives lie on both sides; binding response (% of control), % at 10 µM; 2.4% of 5,900 active; AID 1892; in the data active = binding response below about 16% or above about 210%; inactive = in between
# MEKK2mut confirm – signal of MEK5 binding to mutant human MEKK2, retest; shares compounds with MEKK3 PB1 HTS; bead flow cytometry, Alexa488-MEK5 binding to MEKK2 mutant; percent response, % at 10 µM; 2% of 5,900 active; in the data active = percent response mostly above about 71%, no sharp cut-off; inactive = mostly below about 38%;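 also: higher means compound restores mutant binding toward wildtype level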
# MEKK3-MEK5 inh – confirmation of inhibitors of MEK5 binding to human MEKK3; shares compounds with MEKK3 PB1 HTS; bead flow cytometry, Alexa488-MEK5 binding to MEKK3; stronger effect = lower value; binding response (% of control), % at 10 µM; 1.8% of 5,900 active; AID 1894;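 active = binding response below 72% of control, or above a set upper limit, though filed actives all read lower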;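 also: 100% = DMSO only wells and 0% = binding blocked by excess unlabeled MEK5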
# * = called active by the depositor; . = not tested or not shown; [ ] = another dose, or the depositor's remark. Rows were chosen to be rich in hits. Some 3.1% of all compounds tested hit in one or more screens of this group.
SMILES,MEKK3 PB1 HTS,UBC13 polyUb,MEKK2 mut-MEK5,PREPL inhibitor,Apaf1 inhib,MEKK2wt PB1 HTS,MEKK2wt confirm,MEKK2mut confirm,MEKK3-MEK5 inh
O=C1COc2ccc(C(=O)CSc3nc4ccccc4c(=O)n3-c3ccc(Cl)c(Cl)c3)cc2N1,136*,22,0,5,12,113,37,-26,72
Cc1cccc(N2CCN(C(=O)c3ccccc3SCC(=O)N3CCCC3)CC2)c1C,.,6,.,17,13,.,.,.,.
COc1cccc(NC(=O)CN(C)C(=O)/C=C/c2ccc3ccccc3n2)c1,.,-12,.,-7,17,.,.,.,.
O=C(CN1CCN(c2ccccc2Cl)CC1)NC1CCCc2ccccc21 (centres undefined),129*,2,1,-1,9,106,102,-9,96
COc1ccc(Cl)cc1NC(=O)NCC1CCN(C(=O)OC(C)(C)C)CC1,128*,-4,28,1,16,118,100,-10,98
O=C(CSCC(=O)NC1CC1)Nc1ccccc1,99,3,2,-1,-4,96,.,.,.
COc1ccccc1/C=C/C=N/n1c(-c2cc(C)[nH]n2)n[nH]c1=S,91,-15,1,2,2,91,.,.,.
N#Cc1c(Nc2ccccc2)c(/C=N/N=C/c2ccccc2)c[nH]c1=O,138*,2,0,7,17,104,100,3,105
COc1ccc2sc(N(CCCN(C)C)C(=O)c3ccc(C(=O)c4ccccc4)cc3)nc2c1,.,18,.,-19,30,.,.,.,.
CCN(CC)CCCn1c2c(c(SCC(=O)Nc3ccccc3Cl)nc1=O)CCC2,.,0,.,0,2,.,.,.,.
CCN1CCN(C(c2ccc(OC)cc2)c2nnnn2Cc2ccc3c(c2)OCO3)CC1 (centres undefined),144*,12,7,12,-1,132,100,1,101
COc1cc(/C=C/C(=O)OCC(=O)N2CCN(S(=O)(=O)c3ccc(C)cc3C)CC2)cc(Cl)c1OC,.,1,.,.,30,.,.,.,.
C[C@H](NC(=O)c1nc[nH]c1C(=O)N1CCN(c2ccccc2)CC1)C(=O)OC(C)(C)C,79*[inhibitor],-4,-3,4,6,92,96,-2,101
CC(C)(C)C(=O)NC(=S)Nc1cc(C(=O)O)ccc1Cl,102,5,11,1,-1,105,.,.,.
O=C(O)CCS(=O)(=O)Cc1ccccc1F,2.0*[inhibitor],4,-46,2,-4,2.0*[inhibitor],108,5,105
Cc1cccc(C(C)C)c1NC(=O)C(C)OC(=O)Cn1cnc2c1c(=O)n(C)c(=O)n2C (centres undefined),.,-4,.,-8,-5,.,.,.,.
CC(C)CNC1=CC(=O)CC(c2ccco2)C1 (centres undefined),96,-6,-3,10,5,97,.,.,.
CCN(c1ccc(OC)cc1)S(=O)(=O)N1CCCC(C(=O)NCc2cccc(C)c2)C1 (centres undefined),99,-2,-4,6,27,98,.,.,.
CC(C)n1cc(CN2CCC(C(=O)Nc3cccc(-c4cccc(Cl)c4)c3)CC2)cn1,107,32,34*,-44,21,183*,203,73*,117
CC(=O)NS(=O)(=O)c1ccc(NC(=S)NC(=O)COc2ccccc2C)cc1,139*,18,0,3,5,106,92,-6,98
O=C(O)/C=C/C(=O)Nc1ccc(Oc2ccc(NC(=O)/C=C/C(=O)O)cc2)cc1,150*,18,1,-2,2,106,87,-9,87
Cc1ccc(-n2c(C)cc(C3N=C(N)Nc4nc5ccccc5n43)c2C)c(C)c1 (centres undefined),110,9,28*,-41,22,134*,151,56,108
